DAT uptake mod: human DAT dopamine uptake with cocaine, either direction. AID 449768. Q01959. B-score at 10 µM. 110,000 compounds, 1.3% hits. LLC-PK1 hDAT cells, [14C]-dopamine uptake with cocaine IC80; actives deviate in either direction;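 active = Z score or B-score, a plate-position-corrected score, falls beyond the plate's 99.7% confidence bounds, in either direction; inactive = both scores lie inside the 99.7% bounds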
PTK2B oligo ant: blocks oligomerization of human Pyk2 in cells. 99,000 compounds, 0.83% hits. AID 1347419. z-score (the deposit names both 25 µM and 10 µM). Q293 cells, Pyk2 FERM NanoBiT luminescence; active compounds read low. Q14289;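 active = Z-score of -3 or lower, scaled per plate to the spread of control and sample wells; inactive = z-score above -3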;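 note: negative z-score means lost luminescence so less FERM oligomerization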
Phagocytosis inh: macrophage phagocytosis inhibition | AID 1029 | 110,000 compounds, 0.07% hits | inhibition, % at 5 µM | J774A.1 macrophage IgG-bead phagocytosis, imaging;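 active = inhibition above the mean of the plate negative controls plus 5 SD, cut at about 13% in these data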;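 note: phagocytic index as fraction of beads internalized from green versus red external bead signal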
HIV Rev-RRE inh: inhibitors of HIV-1 Rev-RRE RNA interaction | P05866 | Rev peptide-RRE RNA binding, FRET | inhibition, % at 8 µM | 97,000 compounds, 0.79% hits;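 active = inhibition above the screen-wide mean plus 3 SD, cut at about 35% in these data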
Target sequence (P05866 whole entry, looked up): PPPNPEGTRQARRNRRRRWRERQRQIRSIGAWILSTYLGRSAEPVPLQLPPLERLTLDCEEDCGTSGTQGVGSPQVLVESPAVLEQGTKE
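Material: labelled RRE RNA duplex and labelled Rev peptide / Buffer or medium: HEPES pH 7.5 salt buffer with EDTA / Compound dosing: single point, 8 µM final nominal compound concentration / Benchmarks: DMSO low control, neomycin B high control / Timing: 5 min preincubation and 15 min binding, 25 °C / Technique: FRET fluorescence readout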
Measles CPE: protection of cells from measles virus. protection (pct of control), % at 4 µM. 140,000 compounds, 1.5% hits. AID 841. Measles virus-infected cells, CPE protection, absorbance; in the data active = protection mostly above about 24%, no sharp cut-off; inactive = mostly below about 26%
Cav3 T inh: blocks human Cav3.2 T-type calcium channel; Cav3.2-expressing cells, Fluo-4 calcium fluorescence FDSS; active compounds read low; B-score at 10 µM; 100,000 compounds, 4% hits; AID 449739;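 active = single-dose well whose peak fluorescence ratio is a statistical outlier from its plate by either plate-standardised score or position-corrected B-score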
Each line names hits and unclear results; the compound was inactive in the other large screens; [ ] = dose if it differs, or a comment. In the library only some 5.9% were active in any assay of this set; here they are far more common.

COc1cc(C2C(C(C)=O)=C(O)C(=O)N2CCc2c[nH]c3ccccc23)ccc1O (configuration not stated)	none
COc1cc2[nH]c(=O)n(CCC(=O)N3CCN(c4cccc(C)c4C)CC3)c(=O)c2cc1OC	none
C=C(Cl)COC(=O)[C@H]1C2C=CC(C2)C1C(=O)O (some centres not stated)	none
c1ccc(N2CCN(c3nc(NCc4ccco4)c4ccccc4n3)CC2)cc1	none
COc1ccccc1CN(Cc1nc2ccccc2c(=O)[nH]1)S(=O)(=O)c1ccc2ccccc2c1	PTK2B oligo ant -3 (no result: Phagocytosis inh)
Cc1nc(NCc2ccc3c(c2)OCO3)c2oc3ccccc3c2n1	none (no result: Phagocytosis inh)
CCN1CCN(C(=O)CCCCCn2c(=O)[nH]c3cc(C(=O)OC)ccc3c2=O)CC1	none
CC(C)(C)OC(=O)N1CCC[C@H]1c1nnc(SCc2ccc(Cl)cc2Cl)o1	DAT uptake mod -2.1, Cav3 T inh -5.8
COc1ccc(NS(=O)(=O)c2ccc(N/N=C(\C)c3ccncc3)c([N+](=O)[O-])c2)cc1	none (no result: DAT uptake mod, PTK2B oligo ant, HIV Rev-RRE inh, Cav3 T inh)
O=C(Nc1ccc2nc[nH]c2c1)c1ccco1	Measles CPE 53
Cn1c(CO)cnc1SCc1ccc(Cl)cc1	none (no result: Phagocytosis inh)
Cc1nn(Cc2ccccc2)c(C)c1NC(=O)c1cc(-c2cccs2)on1	Cav3 T inh -4.8
CCC(C)C(NC(=O)C1CCC(C)CC1)C(=O)NC(CCSC)C(=O)OC (configuration not stated)	Measles CPE 23
Cc1ccc(Cn2c(NCCc3ccccc3)nc3c2c(=O)n(C)c(=O)n3C)cc1	none
COc1cc2[nH]c(=O)n(CCC(=O)NCc3cccnc3)c(=O)c2cc1OC	Measles CPE 67 (no result: HIV Rev-RRE inh)
O=C(O)c1ccc(CSc2nnnn2C2CCCCC2)cc1	Measles CPE 30
CCCCC(CC)CNC(=O)CCS(=O)(=O)c1cccc2nsnc12 (configuration not stated)	none (no result: HIV Rev-RRE inh)
C=CCOCCN1C(=O)C2C(c3ccccc3)C=CC(c3ccccc3)C2C1=O (configuration not stated)	Cav3 T inh -3.28
C#C[C@]1(O)CC[C@H]2[C@@H]3CCC4=CC(=O)CC[C@@H]4[C@H]3CC[C@@]21C	none (no result: PTK2B oligo ant, Phagocytosis inh, HIV Rev-RRE inh, Measles CPE, Cav3 T inh)
O=C(COC(=O)c1nc(-c2ccccc2)n(-c2cccc(C(F)(F)F)c2)n1)NCc1cccs1	none (no result: DAT uptake mod, PTK2B oligo ant, HIV Rev-RRE inh, Measles CPE, Cav3 T inh)
Cc1c(C(=O)OC(C)C)nnn1-c1nonc1N	none (no result: Phagocytosis inh)
O=C(CSCc1nc2ccccc2[nH]1)N1CCN(c2cccc(Cl)c2)CC1	Cav3 T inh -3.54
Cc1ccc(NC(=O)CSc2nccn2Cc2ccccc2)cc1C	Cav3 T inh -8
Cc1ccc(S(=O)(=O)NCC(=O)OCC(=O)Nc2ncc(Cl)cc2Cl)cc1	none
CCN1C(=O)N[C@@H](c2ccco2)C(C(C)=O)=C1C	none (no result: PTK2B oligo ant, Phagocytosis inh, HIV Rev-RRE inh, Measles CPE)
O=C(COC(=O)CC12CC3CC(CC(C3)C1)C2)Nc1ncc(Cl)cc1Cl	Cav3 T inh -5.9
O=C(COc1cccc2ccccc12)N1c2ccccc2CCc2ccccc21	Cav3 T inh -6.6 (no result: Phagocytosis inh)
CN1CCc2c(sc(/N=C/c3cccs3)c2C(N)=O)C1	HIV Rev-RRE inh 81
CCn1c2ccccc2c2nnc(SCC(=O)Nc3c(C)n(C)n(-c4ccccc4)c3=O)nc21	none
Cc1nc(C)c(C(=O)N/N=C/c2cn(C)c3ccccc23)s1	none
Fc1ccc(NCc2cccnc2)cc1F	HIV Rev-RRE inh 41.2 (no result: Phagocytosis inh)
O=C(c1ccccc1)N1CCN(C(=O)c2ccccc2)CC1	Measles CPE 38 (no result: Phagocytosis inh)
O=C(NC1CCCCC1)C1Cc2ccccc2CN1S(=O)(=O)c1ccc(F)cc1 (configuration not stated)	none (no result: Phagocytosis inh)
C=CCc1ccc(OCC(O)CO)c(OC)c1 (configuration not stated)	none (no result: DAT uptake mod, PTK2B oligo ant, Cav3 T inh)
O=c1[nH]c(CSc2nnc(-c3ccccc3)n2-c2ccccc2)nc2ccccc12	Measles CPE 27.9 (no result: DAT uptake mod, PTK2B oligo ant, HIV Rev-RRE inh, Cav3 T inh)
CC(CCc1ccccc1)NC(=O)CN1CCOc2ccccc21 (configuration not stated)	none (no result: PTK2B oligo ant, Phagocytosis inh, Measles CPE)
Cc1nn(C(=O)Cn2ccc([N+](=O)[O-])n2)c(C)c1Br	none
CC(C)N(C(=O)CSc1nnnn1C1CCCC1)C(C)C	Cav3 T inh -3.7

Assay outcomes: PubChem, several laboratories
